# Measured values published in ChEMBL document CHEMBL1833877, “Antinociceptive properties of bergenin” (J Nat Prod, 2011).
# Calls of active or inactive are those of the source.
# Assays:
# Mus musculus [1] = experiment: Antinociceptive activity against formalin-induced pain in mouse assessed as paw licking during early phase (0 to 10 mins) at 50 mg/kg, ip administered 40 mins before formalin challenge; assay type: functional, organism-based; design: dose 50 mg/kg
# Procedure, shortened: (§1)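 Mice were acclimated 30 min in an observation chamber, then given 20 μL of 2.5% formalin sc into the dorsal hind paw. Dosing was ip (2% DMSO/saline vehicle) 40 min beforehand. Time spent licking the injected paw was scored over 0–10 min and 10–60 min. n = 6/group, means ± SEM, ANOVA with Tukey.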
# Mus musculus [2] = experiment: Antinociceptive activity in ip dosed mouse assessed as inhibition of acetic acid-induced abdominal constrictions administered 40 mins before acetic acid challenge measured for 30 mins; assay type: functional, organism-based; settings: Abdomen
# Procedure, shortened: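 Dosing was ip in 2% DMSO/saline 40 min before ip acetic acid (0.8% v/v, 10 mL/kg). Writhes (abdominal contraction with hind-limb stretching) were counted over 0–30 min. n = 6 mice/group, means ± SEM, ANOVA with Tukey.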
# Mus musculus [3] = experiment: Antinociceptive activity against formalin-induced pain in mouse assessed as paw licking during early phase (0 to 10 mins) at 100 mg/kg, ip administered 40 mins before formalin challenge; assay type: functional, organism-based; design: dose 100 mg/kg; procedure, shortened: as §1
# Mus musculus [4] = experiment: Antinociceptive activity against formalin-induced pain in mouse assessed as paw licking during late phase (10 to 60 mins) at 50 mg/kg, ip administered 40 mins before formalin challenge; assay type: functional, organism-based; design: dose 50 mg/kg; procedure, shortened: as §1
# Mus musculus [5] = experiment: Antinociceptive activity against formalin-induced pain in mouse assessed as paw licking during late phase (10 to 60 mins) at 100 mg/kg, ip administered 40 mins before formalin challenge; assay type: functional, organism-based; design: dose 100 mg/kg; procedure, shortened: as §1
# Mus musculus [6] = experiment: Neurotoxicity in mouse assessed as effect on motor coordination by measuring reduced latency at 100 mg/kg, ip after 40 mins by rotarod test; assay type: toxicity, organism-based; design: dose 100 mg/kg, route intraperitoneal; settings: in vivo
# Procedure, shortened: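 Mice were pre-selected 24 h earlier for staying on the bar for two 120 s periods. Rotarod was a 3 cm bar at 5 rpm. Mice were tested 40 min after ip dosing, with diazepam 10 mg/kg ip as reference. Time on the rod was recorded up to 120 s. n = 6/group.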
# Mus musculus [7] = experiment: Antinociceptive activity against Freund's complete adjuvant-induced paw inflammation in mouse assessed as reduction in mechanical hyperalgesia at 50 mg/kg, ip administered 40 mins before CFA challenge measured after 2 to 6 hrs; assay type: functional, organism-based; design: dose 50 mg/kg
# Procedure, shortened: (§2)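 Mice, lightly halothane-anesthetized, got 20 μL complete Freund's adjuvant (1 mg/mL heat-killed M. tuberculosis in paraffin oil/mannide monooleate) sc into the right hind plantar surface. Treatment was ip in 2% DMSO/saline 40 min before CFA. Mechanical threshold was read with von Frey filaments by the up-down method at 2, 4 and 6 h. n = 6 mice/group, means ± SEM, two-way ANOVA with Bonferroni.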
# Mus musculus [8] = experiment: Antinociceptive activity against Freund's complete adjuvant-induced paw inflammation in mouse assessed as reduction in mechanical hyperalgesia at 100 mg/kg, ip administered 40 mins before CFA challenge measured after 2 to 6 hrs; assay type: functional, organism-based; design: dose 100 mg/kg; procedure, shortened: as §2
# Mus musculus [9] = experiment: Antinociceptive activity against Freund's complete adjuvant-induced paw inflammation in mouse assessed as reduction in paw edema at 50 mg/kg, ip administered 40 mins before CFA challenge measured after 2 hrs; assay type: functional, organism-based; design: dose 50 mg/kg
# Procedure, shortened: (§3)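 CFA (20 μL, 1 mg/mL heat-killed M. tuberculosis) was injected sc into the right hind plantar surface. Treatment was ip in 2% DMSO/saline 40 min before. Paw volume was read by plethysmometer before and after CFA, and edema taken as the volume difference (mm3/paw). n = 6 mice/group, means ± SEM, two-way ANOVA with Bonferroni.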
# Mus musculus [10] = experiment: Antinociceptive activity against Freund's complete adjuvant-induced paw inflammation in mouse assessed as reduction in paw edema at 50 mg/kg, ip administered 40 mins before CFA challenge measured after 4 hrs; assay type: functional, organism-based; design: dose 50 mg/kg; procedure, shortened: as §3
# Mus musculus [11] = experiment: Antinociceptive activity against Freund's complete adjuvant-induced paw inflammation in mouse assessed as reduction in paw edema at 50 mg/kg, ip administered 40 mins before CFA challenge measured after 6 hrs; assay type: functional, organism-based; design: dose 50 mg/kg; procedure, shortened: as §3
# Mus musculus [12] = experiment: Antinociceptive activity against Freund's complete adjuvant-induced paw inflammation in mouse assessed as reduction in paw edema at 100 mg/kg, ip administered 40 mins before CFA challenge measured after 2 hrs; assay type: functional, organism-based; design: dose 100 mg/kg; procedure, shortened: as §3
# Mus musculus [13] = experiment: Antinociceptive activity against Freund's complete adjuvant-induced paw inflammation in mouse assessed as reduction in paw edema at 100 mg/kg, ip administered 40 mins before CFA challenge measured after 4 hrs; assay type: functional, organism-based; design: dose 100 mg/kg; procedure, shortened: as §3
# Mus musculus [14] = experiment: Antinociceptive activity against Freund's complete adjuvant-induced paw inflammation in mouse assessed as reduction in paw edema at 100 mg/kg, ip administered 40 mins before CFA challenge measured after 6 hrs; assay type: functional, organism-based; design: dose 100 mg/kg; procedure, shortened: as §3
# Mus musculus [15] = experiment: Effect on baseline nociceptive threshold in Freund's complete adjuvant-induced mouse at 50 to 100 mg/kg, ip administered 40 mins before CFA challenge measured 2 to 6 hrs; assay type: functional, organism-based
# Mus musculus [16] = experiment: Inhibition of IL1-beta production in Freund's complete adjuvant-induced mouse at 50 mg/kg, ip administered 40 mins before CFA challenge measured after 2 hrs by ELISA; assay type: functional, organism-based; design: dose 50 mg/kg
# Procedure, shortened: (§4)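 CFA was given intraplantar, with ip dosing (2% DMSO/saline vehicle) 40 min earlier. At 2 h, paw skin was taken under terminal halothane anesthesia. Tissue was extracted (100 mg/mL PBS with 0.4 M NaCl, 0.05% Tween 20 and protease inhibitors) and centrifuged at 3000g for 10 min. Supernatant was assayed by mouse ELISA, in pg/mL. n = 6/group.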
# Mus musculus [17] = experiment: Inhibition of IL1-beta production in Freund's complete adjuvant-induced mouse at 100 mg/kg, ip administered 40 mins before CFA challenge measured after 2 hrs by ELISA; assay type: functional, organism-based; design: dose 100 mg/kg; procedure, shortened: as §4
# Mus musculus [18] = experiment: Inhibition of TNF-alpha production in Freund's complete adjuvant-induced mouse at 50 mg/kg, ip administered 40 mins before CFA challenge measured after 2 hrs by ELISA; assay type: functional, organism-based; design: dose 50 mg/kg; procedure, shortened: as §4
# Mus musculus [19] = experiment: Inhibition of TNF-alpha production in Freund's complete adjuvant-induced mouse at 100 mg/kg, ip administered 40 mins before CFA challenge measured after 2 hrs by ELISA; assay type: functional, organism-based; design: dose 100 mg/kg; procedure, shortened: as §4
# Mus musculus [20] = experiment: Inhibition of IL10 production in Freund's complete adjuvant-induced C57BL/6 mouse paw at 100 mg/kg, ip administered 40 mins before CFA challenge measured after 3 hrs by ELISA; assay type: functional, organism-based; design: dose 100 mg/kg
# Procedure, shortened: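 C57BL/6 wild-type mice received an ip dose 40 min before intraplantar CFA. Paw tissue IL-10 was read by ELISA 3 h after CFA, on protein extracts in PBS/0.4 M NaCl/Tween 20 with protease inhibitors. A saline group got 20 μL intraplantar saline instead. n = 6/group, means ± SEM, two-way ANOVA with Bonferroni.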
# Mus musculus [21] = experiment: Antinociceptive activity against Freund's complete adjuvant-induced paw inflammation in IL10-deficient C57BL/6 mouse assessed as reduction in mechanical hyperalgesia at 100 mg/kg, ip administered 40 mins before CFA challenge measured 2 to 6 hrs; assay type: functional, organism-based; design: dose 100 mg/kg; procedure, shortened: as §2
# Mus musculus [22] = experiment: Toxicity in mouse assessed as reduction in corporal mass at 50 mg/kg, ip for seven consecutive days relative to control; assay type: organism-based; design: dose 50 mg/kg, route intraperitoneal; settings: in vivo
# Procedure, shortened: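 Male mice (22–28 g) weighed and dosed once daily ip for seven consecutive days with test agent or vehicle (2% DMSO in saline). Body mass, general appearance and toxic signs followed and compared with vehicle-treated mice. Data are means ± SEM, 6–9 animals per group.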
# Mus musculus [23] = experiment: Toxicity in mouse assessed as change in general appearance at 50 mg/kg, ip for seven consecutive days relative to control; assay type: organism-based; design: dose 50 mg/kg, route intraperitoneal; settings: in vivo
# Procedure, shortened: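 Mice were weighed and dosed ip once daily for 7 consecutive days, vehicle controls alongside, and monitored for toxic signs and general appearance. At the end, retro-orbital blood was taken under light anesthesia for leukocyte counts. Serum, from blood centrifuged at 2500 rpm for 15 min without anticoagulant, was used for ALT and AST.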
compound,measurement,setting,value
COc1c(O)cc2c(c1O)[C@@H]1O[C@H](CO)[C@@H](O)[C@H](O)[C@H]1OC2=O [BERGENIN],Activity,Mus musculus [1],Active
same,Activity,Mus musculus [2],Dose-dependent effect
same,Activity,Mus musculus [3],Active
same,Activity,Mus musculus [4],Active
same,Activity,Mus musculus [5],Active
same,Activity,Mus musculus [6],Non-toxic
same,Activity,Mus musculus [7],Active
same,Activity,Mus musculus [8],Active
same,Activity,Mus musculus [9],Active
same,Activity,Mus musculus [10],Active
same,Activity,Mus musculus [11],inactive
same,Activity,Mus musculus [12],Active
same,Activity,Mus musculus [13],Active
same,Activity,Mus musculus [14],inactive
same,Activity,Mus musculus [15],inactive
same,inhibition,Mus musculus [16],Active
same,inhibition,Mus musculus [17],Active
same,inhibition,Mus musculus [18],Active
same,inhibition,Mus musculus [19],Active
same,inhibition,Mus musculus [20],inactive
same,Activity,Mus musculus [21],Active
same,Activity,Mus musculus [22],Non-toxic
same,Activity,Mus musculus [23],Non-toxic
